Test results: PubChem BioAssay
Inconclusive results are not listed.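 The calls were made as follows, unless noted: active = inhibition over a set limit, the all-compound mean plus 3 SD, in both replicate runs; inconclusive = over that limit in just one replicate run; inactive = at or under that limit in both runs.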

Legend:
[1] = OD615 S. cerevisiae growth inhibition, permissive medium, pilot counter-assay, permissive growth control for S. cerevisiae lifespan shortening project (AID 705;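 active = growth inhibition above 25% in both replicates, a cutoff set 3 SD above the mean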); settings: OD615, 24 h, at 10 µM, hits give high values
Method in brief: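 assay system = Saccharomyces cerevisiae strain carrying genetically modified DeaD replicative-lifespan system | technique = absorbance (optical density) at 615 nm | buffer or medium = permissive raffinose/galactose medium | timing = cells pre-grown 4 h, then 24 h compound exposure, 30 °C humidified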

[2] = Restrictive medium S. cerevisiae growth inhibition, OD615, pilot screen of yeast lifespan reduction project, restrictive growth control (AID 706;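 active = growth inhibition above a set limit, 3 SD over mean compound inhibition, in both replicates, cut at about 43% in these data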;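 also: modified DeaD lifespan yeast strain shifted to restrictive glucose medium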); settings: OD615, 48 h, at 10 µM, hits give high values
Method in brief: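 System: modified S. cerevisiae. Buffer or medium: CSMM-D glucose medium. Incubation: 4 h pre-growth plus 48 h compound exposure, 30 °C. Detection: absorbance (optical density) measured at 615 nm.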

[3] = viability gain of MRP-1-high H69AR cells under doxorubicin, pilot screen, MRP-1 activator project, CellTiter-Glo, duplicate (AID 807;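 active = viability increase at or above a cutoff of the median across tested compounds plus 3 SD, cut at about 8.5% in these data, passing the limit was not always enough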;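 also: compound pretreatment 18-22 h then 72 h combined with doxorubicin; 0% = doxorubicin alone and 100% = vehicle without doxorubicin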); settings: H69AR viability with doxorubicin, CellTiter-Glo luminescence; at 10 µM; hits give high values
[4] = growth suppression of beta-catenin knockout HCT116, pilot screen, human colon tumor cells (AID 823;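 active = cell viability at or below a set limit in both duplicate runs, the limit being the all-compound median minus 4 SD, cut at about 23% in these data, passing the limit was not always enough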;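 also: 0% = wells killed by 20 µM Hyamine and 100% = untreated DMSO cell wells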); settings: CellTiter-Glo, 60 h, at 10 µM, hits give low values
[5] = growth suppression of PTEN-deleted HCT116, pilot screen, cell-based, HCT116 clonal line, CellTiter-Glo (AID 824;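 active = viability at or below 27.92% in each of two runs, the all-compound median minus 4 SD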;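 also: 0% = 20 µM Hyamine control and 100% = vehicle cell control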); settings: 60 h, at 10 µM, hits give low values
[6] = inhibitors of the yeast RAM network, pilot screen, dse1pr::URA3 reporter, 5-FOA selection (AID 869);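 also: 0% = DMSO wells with no growth and 100% = 10 µM 1-NA-PP1 with full growth; RAM network block rescues cells from 5-FOA so hits raise OD615 growth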; settings: S. cerevisiae dse1pr::URA3 5-FOA growth, OD615, 2 d; at 10 µM; hits give high values; strain carries analog-sensitive mutant Cbk1 kinase
[7] = RAM signaling pathway blockade in yeast – S. cerevisiae, Pdr1DBD-CYC8 efflux-inhibited sensitized strain, primary screen (AID 1298;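 active = RAM network inhibition above 8.4% in each of two replicates, 3 SD over the compound average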;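 also: 0% = DMSO untreated cells without growth and 100% = 10 µM 1-NA-PP1 full growth; higher means more yeast growth rescued from 5-FOA killing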); settings: S. cerevisiae cbk1-as DSE1-URA3 strain, 5-FOA growth OD615, 2 d; at 50 µM; hits give high values

CCOC(=O)C1CCCN(C(=O)Cc2c(C(=O)O)[nH]c3ccccc23)C1 (stereo unspecified)
inactive: growth inhibition [1] -7.59% | growth inhibition [2] -0.39% | viability increase [3] -0.1% | viability [4] 97.3% | viability [5] 96.9% | inhibition [6] 0.53% | RAM network inhibition [7] 3.59%

Cc1ccc(OC(=O)CCC(=O)N2CCc3ccccc32)cc1
inactive: growth inhibition [1] -5.4% | growth inhibition [2] -2.35% | viability increase [3] -3.7% | viability [4] 89.6% | viability [5] 97.9% | inhibition [6] 2.2% | RAM network inhibition [7] 0.82%

COc1cccc(C2NC(=O)NC(C)=C2C(=O)Nc2ccc(C)cc2)c1 (stereo unspecified)
inactive: growth inhibition [1] -9.18% | growth inhibition [2] -12% | viability increase [3] 1.54% | viability [4] 106% | viability [5] 97.6% | inhibition [6] 0.285% | RAM network inhibition [7] 3.39%

CCc1ccc(C2CC(c3cccc(Cl)c3)n3nc(N)nc3N2)cc1 (stereo unspecified)
inactive: growth inhibition [1] -3.09% | growth inhibition [2] 10.4% | viability increase [3] -3.92% | viability [4] 71.5% | viability [5] 65.6% | inhibition [6] 2.25% | RAM network inhibition [7] 9.11%

COc1ccc(C(=O)CCC(=O)O)cc1
inactive: growth inhibition [1] -6.25% | growth inhibition [2] 0.095% | viability increase [3] -0.14% | viability [4] 98.1% | viability [5] 96.7% | inhibition [6] 2.16% | RAM network inhibition [7] -2.03%

Cc1ccccc1N1C(=O)c2cccc3c(N(C)CCO)ccc(c23)C1=O
inactive: growth inhibition [1] 5.99% | growth inhibition [2] -6.49% | viability increase [3] -3.91% | viability [4] 104% | viability [5] 90.4% | inhibition [6] 2.26% | RAM network inhibition [7] 2.12%

COc1ccc(-n2c(Cc3cccn3C)nnc2SCC(=O)Nc2ccc3c(c2)OCCO3)cc1
inactive: growth inhibition [1] 4.97% | growth inhibition [2] 8.29% | viability increase [3] -1.74% | viability [4] 103% | viability [5] 94.6% | inhibition [6] 1.61% | RAM network inhibition [7] 6.11%

Cc1ccc(N2CCN(c3cc(C)nc4nc(C)nn34)CC2)c(C)c1
inactive: growth inhibition [1] -17.8% | growth inhibition [2] 25.7% | viability increase [3] -2.76% | viability [4] 83.3% | viability [5] 75.8% | inhibition [6] -0.325% | RAM network inhibition [7] 2.52%

CCSC(C)CC1CC(=O)CC(=O)C1 (stereo unspecified)
inactive: growth inhibition [1] -11.7% | growth inhibition [2] 6.03% | viability increase [3] 0.29% | viability [4] 94% | viability [5] 89.9% | inhibition [6] 1.39% | RAM network inhibition [7] 2.13%

CCn1cc(C(=O)N2CCCC2)c(=O)c2cc(S(=O)(=O)N(C)C)ccc21
inactive: growth inhibition [1] -3.43% | growth inhibition [2] 6.6% | viability increase [3] 0.77% | viability [4] 106% | viability [5] 101% | inhibition [6] 0.825% | RAM network inhibition [7] 3.02%

CCOC(=O)N1CCC(Nc2ccc3nnc(-c4ccccc4)n3n2)CC1
inactive: growth inhibition [1] 12.3% | growth inhibition [2] 29.3% | viability increase [3] -6.99% | viability [4] 69.4% | viability [5] 66% | inhibition [6] -0.975% | RAM network inhibition [7] 2.57%

CCN1CCN(C(c2cccs2)C(C)NC(=O)c2cccc(OC)c2)CC1 (stereo unspecified)
inactive: growth inhibition [1] -2.49% | growth inhibition [2] -14.8% | viability increase [3] -2.25% | viability [4] 103% | viability [5] 89.7% | inhibition [6] -0.09% | RAM network inhibition [7] -0.01%

CCCC(=O)C1=C(O)C(C(=O)OC)C(C)(C)CC1=Nc1ccccc1 (stereo unspecified)
inactive: growth inhibition [1] -12.6% | growth inhibition [2] -6.79% | viability increase [3] -0.91% | viability [4] 91.2% | viability [5] 88.6% | inhibition [6] 0.685% | RAM network inhibition [7] 2.75%

Cc1ccc(NC(=O)C(C)N2CCOCC2)c(C(=O)c2ccccc2)c1 (stereo unspecified)
inactive: growth inhibition [1] -11.7% | growth inhibition [2] -12.7% | viability increase [3] -1.7% | viability [4] 100% | viability [5] 99.5% | inhibition [6] 1.09% | RAM network inhibition [7] 3.04%

S=c1[nH]nc(CSc2nc3ccccc3s2)o1
inactive: growth inhibition [1] -1.19% | growth inhibition [2] 16.7% | viability increase [3] -4.34% | viability [4] 93.8% | viability [5] 99.1% | inhibition [6] 0.95% | RAM network inhibition [7] 0.83%

CC1Cc2ccccc2C(=O)N1 (stereo unspecified)
inactive: growth inhibition [1] 0.58% | growth inhibition [2] 11.4% | viability increase [3] 0.15% | viability [4] 106% | viability [5] 99% | inhibition [6] 0.36% | RAM network inhibition [7] 3.5%

COc1cc(-c2nc(-c3cccc(C)c3)no2)cc(OC)c1OC
inactive: growth inhibition [1] -5.34% | growth inhibition [2] -14.7% | viability increase [3] 0.46% | viability [4] 81.3% | viability [5] 81% | inhibition [6] 2.26% | RAM network inhibition [7] 9.46%

Cc1cc(C)n2nc(S(=O)(=O)N(CC(C)C)CC(C)C)nc2n1
inactive: growth inhibition [1] 3.3% | growth inhibition [2] 3.41% | viability increase [3] -1.13% | viability [4] 104% | viability [5] 94.2% | inhibition [6] 1.08% | RAM network inhibition [7] 0.22%
